Laboratory results as given in ChEMBL document CHEMBL1152895, “Diacylhydrazine derivatives as novel potential chitin biosynthesis inhibitors: design, synthesis, and structure-activity relationship” (Eur J Med Chem, 2009).
Activity calls are given as the source filed them. The calls are words filed in the database; no cut-off is given here.

System: Saccharomyces cerevisiae
Assay: Inhibition of yeast chitin synthase at 100 ug/mL by high throughput assay
In short: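 Cell-extract enzymatic assay of chitin synthesis. Cells were pelleted at 1500 × g for 10 min at 4 °C, then broken by grinding with glass beads under liquid nitrogen. Activity was scored as percent inhibition, also converted to D = log[a/(100−a)] − log Mw.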

Row | inhibition | Compound
1 | Active | CCCCC(CCCC)N(NC(=O)c1ccccc1Cl)C(=O)c1ccccc1
2 | 81% | CCCCC(CCCC)N(NC(=O)c1ccccc1Cl)C(=O)c1ccccc1OC
3 | Active | CCCCC(CCCC)N(NC(=O)c1cccc(OC)c1)C(=O)c1ccccc1
4 | Active | CCCCC(CCCC)N(NC(=O)c1ccc(CC)cc1)C(=O)c1ccccc1Cl
5 | Active | CCCCC(CCCC)N(NC(=O)c1ccc(Cl)cc1)C(=O)c1ccccc1OC
6 | Active | CCCCC(CCCC)N(NC(=O)c1ccccc1Cl)C(=O)c1cccc(F)c1
7 | Active | CCCCC(CCCC)N(NC(=O)c1ccccc1Cl)C(=O)c1cc(C)cc(C)c1
8 | Active | CCCCC(CCCC)N(NC(=O)c1ccccc1Cl)C(=O)c1ccc(F)cc1

Further lines, the molecule ahead of its results:

Row | Compound | inhibition
9 | CCCCC(CCCC)N(NC(=O)c1cc(OC)c(OC)c(OC)c1)C(=O)c1cc(C)cc(C)c1 | Active
10 | CCCCC(CCCC)N(NC(=O)c1ccc(Cl)cc1Cl)C(=O)c1cc(C)cc(C)c1 | Active
11 | CCCCC(CCCC)N(NC(=O)c1ccc(CC)cc1)C(=O)c1ccccc1OC | 79%
12 | CCCCC(CCCC)N(NC(=O)c1ccc(Cl)cc1)C(=O)c1cc(C)cc(C)c1 | Active
13 | CCCCC(CCCC)N(NC(=O)c1cc(OC)c(OC)c(OC)c1)C(=O)c1cc(F)c(OC)c(F)c1F | Active
14 | CCCCC(CCCC)N(NC(=O)c1cc(C)cc(C)c1)C(=O)c1ccc(CC)cc1 | Active
15 | CCCCC(CCCC)N(NC(=O)c1ccc(CC)cc1)C(=O)c1cc(C)cc(C)c1 | Active
16 | CCCCC(CCCC)N(NC(=O)c1cc(OC)c(OC)c(OC)c1)C(=O)c1ccccc1Cl | Active
17 | CCCCC(CCCC)N(NC(=O)c1ccc(CC)cc1)C(=O)c1cc(F)c(OC)c(F)c1F | Active
18 | CCCCC(CCCC)N(NC(=O)c1ccc(CC)cc1)C(=O)CCl | Active
19 | CCCCC(CCCC)N(NC(=O)c1ccc(CC)cc1)C(=O)c1ccc2c(c1)OCO2 | Active
